According to ChEMBL document CHEMBL3856257, “Benzo[b]thiophene-2-carboxamide derivatives as potent urotensin-II receptor antagonists” (Bioorg Med Chem Lett, 2016):

Tested on: not listed separately
Assay: Metabolic stability in human liver microsomes after 30 mins
Assay type: ADME
Details: read-out: Stability

Compound	remaining at 0.5 h [%]
N#Cc1ccc2sc(C(=O)NC3CCN(Cc4ccc(OC5CCNCC5)c(Br)c4)CC3)cc2c1	85

Tested on: not listed separately
Assay: Metabolic stability in rat liver microsomes after 30 mins
Assay type: ADME
Details: read-out: Stability

Compound	remaining at 0.5 h [%]
N#Cc1ccc2sc(C(=O)NC3CCN(Cc4ccc(OC5CCNCC5)c(Br)c4)CC3)cc2c1	74

Target: CYP2D6 (Homo sapiens, UniProt P10635)
Sequence (P10635 whole entry): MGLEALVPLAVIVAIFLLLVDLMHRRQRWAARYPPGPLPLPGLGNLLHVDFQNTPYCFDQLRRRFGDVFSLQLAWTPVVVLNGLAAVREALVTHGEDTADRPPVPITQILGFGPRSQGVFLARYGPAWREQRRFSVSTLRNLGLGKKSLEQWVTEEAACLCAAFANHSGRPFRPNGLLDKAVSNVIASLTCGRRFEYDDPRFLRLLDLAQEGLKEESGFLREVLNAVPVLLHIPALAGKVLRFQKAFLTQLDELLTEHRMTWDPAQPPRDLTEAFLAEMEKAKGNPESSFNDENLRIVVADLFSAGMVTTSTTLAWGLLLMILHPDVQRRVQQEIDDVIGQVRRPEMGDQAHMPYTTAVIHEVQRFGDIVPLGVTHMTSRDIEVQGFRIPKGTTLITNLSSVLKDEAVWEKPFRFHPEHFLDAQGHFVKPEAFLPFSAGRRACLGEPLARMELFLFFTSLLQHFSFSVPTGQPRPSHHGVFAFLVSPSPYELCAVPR
Assay: Inhibition of CYP2D6 (unknown origin) at 10 uM
Assay type: ADME
Details: not given

Compound	inhibition at 10 µM [%]
N#Cc1ccc2sc(C(=O)NC3CCN(Cc4ccc(OC5CCNCC5)c(Br)c4)CC3)cc2c1	55

Target: CYP3A4 (Homo sapiens, UniProt P08684)
Sequence (P08684 whole entry): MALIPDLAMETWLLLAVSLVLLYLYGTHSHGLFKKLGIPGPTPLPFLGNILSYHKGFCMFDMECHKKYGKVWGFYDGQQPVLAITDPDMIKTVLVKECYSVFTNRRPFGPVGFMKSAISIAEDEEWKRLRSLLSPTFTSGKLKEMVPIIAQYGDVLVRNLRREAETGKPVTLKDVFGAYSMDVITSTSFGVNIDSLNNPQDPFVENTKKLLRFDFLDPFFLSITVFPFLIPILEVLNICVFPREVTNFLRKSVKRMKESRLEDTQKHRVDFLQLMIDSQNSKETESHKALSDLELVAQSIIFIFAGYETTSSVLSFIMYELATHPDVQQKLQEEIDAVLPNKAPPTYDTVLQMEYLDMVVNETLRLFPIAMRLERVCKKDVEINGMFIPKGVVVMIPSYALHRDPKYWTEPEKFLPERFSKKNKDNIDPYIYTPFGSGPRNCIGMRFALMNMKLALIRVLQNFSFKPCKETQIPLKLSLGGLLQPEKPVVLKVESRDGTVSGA
Assay: Inhibition of CYP3A4 (unknown origin) at 10 uM
Assay type: ADME
Details: not given

Compound	inhibition at 10 µM [%]
N#Cc1ccc2sc(C(=O)NC3CCN(Cc4ccc(OC5CCNCC5)c(Br)c4)CC3)cc2c1	75

Target: T1, Urotensin-2 receptor (Homo sapiens, UniProt Q9UKP6)
T1 sequence (Q9UKP6 whole entry): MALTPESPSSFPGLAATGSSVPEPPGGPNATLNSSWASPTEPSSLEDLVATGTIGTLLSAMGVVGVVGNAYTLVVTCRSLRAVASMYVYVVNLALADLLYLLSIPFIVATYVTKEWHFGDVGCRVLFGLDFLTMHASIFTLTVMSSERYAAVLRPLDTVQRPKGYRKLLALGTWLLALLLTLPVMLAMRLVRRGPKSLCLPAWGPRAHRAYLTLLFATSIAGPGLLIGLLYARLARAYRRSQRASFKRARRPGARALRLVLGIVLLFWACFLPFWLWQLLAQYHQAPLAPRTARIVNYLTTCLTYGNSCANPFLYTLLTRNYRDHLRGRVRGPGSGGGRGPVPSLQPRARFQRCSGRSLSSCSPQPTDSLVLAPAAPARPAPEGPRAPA
Assay: Displacement of europium-labeled urotensin-2 from human recombinant urotensin-2 receptor expressed in HEK293 cell membranes after 90 mins by filtration based time resolved fluorometric assay
Details: not given
Outline: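 Competitive binding against Eu-labeled U-II on membranes of HEK293 cells expressing human UT receptor, read by time-resolved fluorometry. IC50 values are means of at least two measurements.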

Compound	IC50 [nM]
O=C(NC1CCN(Cc2ccc(OC3CCNCC3)c(Br)c2)CC1)c1cc2cc(-c3ccccc3)ccc2s1	310
O=C(NC1CCN(Cc2ccc(OC3CCNCC3)c(Br)c2)CC1)c1cc2cc(Br)ccc2s1	86
O=C(NC1CCN(Cc2ccc(OC3CCNCC3)c(Br)c2)CC1)c1cccs1	130
O=C(NC1CCN(Cc2ccc(OC3CCNCC3)c(Br)c2)CC1)c1ccccn1	120
O=C(NC1CCN(Cc2ccc(OC3CCNCC3)c(Br)c2)CC1)c1cc2ccc(-c3ccc(F)cc3)cc2s1	74
COc1cccc(-c2ccc3cc(C(=O)NC4CCN(Cc5ccc(OC6CCNCC6)c(Br)c5)CC4)sc3c2)c1	87
O=C(NC1CCN(Cc2ccc(OC3CCNCC3)c(Br)c2)CC1)c1cc2cc(F)ccc2s1	53
O=C(NC1CCN(Cc2ccc(OC3CCNCC3)c(Br)c2)CC1)c1cc2cc(C(F)(F)F)ccc2s1	100
O=C(NC1CCN(Cc2ccc(OC3CCNCC3)c(Br)c2)CC1)c1cscn1	970
O=C(NC1CCN(Cc2ccc(OC3CCNCC3)c(Br)c2)CC1)c1cc2cc(Cl)ccc2s1	51
O=C(NC1CCN(Cc2ccc(OC3CCNCC3)c(Br)c2)CC1)c1cc2cc([N+](=O)[O-])ccc2s1	49
O=C(NC1CCN(Cc2ccc(OC3CCNCC3)c(Br)c2)CC1)c1cc2ccccc2s1	63
COc1ccccc1-c1ccc2cc(C(=O)NC3CCN(Cc4ccc(OC5CCNCC5)c(Br)c4)CC3)sc2c1	560
O=C(NC1CCN(Cc2ccc(OC3CCNCC3)c(Br)c2)CC1)c1cnccn1	610
Cc1ccc(-c2ccc3cc(C(=O)NC4CCN(Cc5ccc(OC6CCNCC6)c(Br)c5)CC4)sc3c2)cc1	140
O=C(NC1CCN(Cc2ccc(OC3CCNCC3)c(Br)c2)CC1)c1cc2ccc(-c3ccc(Cl)cc3)cc2s1	140
CCc1ccc2sc(C(=O)NC3CCN(Cc4ccc(OC5CCNCC5)c(Br)c4)CC3)cc2c1	180
COc1ccc2sc(C(=O)NC3CCN(Cc4ccc(OC5CCNCC5)c(Br)c4)CC3)cc2c1	100
COc1ccc(-c2ccc3cc(C(=O)NC4CCN(Cc5ccc(OC6CCNCC6)c(Br)c5)CC4)sc3c2)cc1	49
O=C(NC1CCN(Cc2ccc(OC3CCNCC3)c(Br)c2)CC1)c1ccco1	770
N#Cc1ccc2sc(C(=O)NC3CCN(Cc4ccc(OC5CCNCC5)c(Br)c4)CC3)cc2c1	25
O=C(NC1CCN(Cc2ccc(OC3CCNCC3)c(Br)c2)CC1)c1ccno1	340
N#Cc1ccc2cc(C(=O)NC3CCN(Cc4ccc(OC5CCNCC5)c(Br)c4)CC3)sc2c1	80
Cc1ccc2sc(C(=O)NC3CCN(Cc4ccc(OC5CCNCC5)c(Br)c4)CC3)cc2c1	74
O=C(NC1CCN(Cc2ccc(OC3CCNCC3)c(Br)c2)CC1)c1cc2ccc(-c3ccccc3)cc2s1	90
